Reference: ChEMBL document CHEMBL1149817, “Epimers of bicyclo[2.2.2]octan-2-ol derivatives with antiprotozoal activity” (Eur J Med Chem, 2008)

Key:
[1] = tested on: L6; test: Cytotoxicity against rat L6 cells; format: cell-based
[2] = tested on: Trypanosoma brucei rhodesiense; test: Antiprotozoal activity against Trypanosoma brucei rhodesiense STIB900; format: functional, organism-based
[3] = tested on: Plasmodium falciparum; test: Antiprotozoal activity against chloroquine and pyrimethamine-resistant Plasmodium falciparum K1; format: functional, organism-based
In short: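 Read-out was IC50 against the K1 strain of P. falciparum, which is resistant to chloroquine and pyrimethamine. The table footnote gives values from two independent experiments.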

Compound	IC50 ([1]; l6)	IC50 [2]	IC50 [3]	IC50 ([1]; Rattus norvegicus, L6)	IC50 ([2]; Trypanosoma brucei)	IC50 ([3]; Plasmodium falciparum, K1)
CN(C)C12CC(OC(=O)c3ccccc3)C(C(c3ccccc3)C1)C(c1ccccc1)C2 (stereo in doubt; 4a)	9.88 µM	1.53 µM	2.47 µM			
OC1CC2(N3CCCC3)CC(c3ccccc3)C1C(c1ccccc1)C2 (racemic)				35.4 µM	2.53 µM	1.23 µM
O=C(OC1CC2(N3CCCCC3)CC(c3ccccc3)C1C(c1ccccc1)C2)c1ccccc1 (racemic)	17.2 µM	3.12 µM				0.77 µM
O=C(OC1CC2(N3CCCCC3)CC(c3ccccc3)C1C(c1ccccc1)C2)c1ccccc1 (stereo in doubt; 4c)	97.3 µM	15 µM	0.66 µM			
O=C(OC1CC2(N3CCCCC3)CC(c3ccccc3)C1C(c1ccccc1)C2)c1ccc(Cl)cc1 (racemic)	23 µM	1.76 µM				1.12 µM
CN(C)C12CC(OC(=O)c3ccncc3)C(C(c3ccccc3)C1)C(c1ccccc1)C2 (racemic; 11a)	12.5 µM		0.49 µM		1.68 µM	
CN(C)C12CC(OC(=O)c3ccc(Cl)cc3)C(C(c3ccccc3)C1)C(c1ccccc1)C2 (racemic)	4.35 µM		1.11 µM		2.04 µM	
O=C(OC1CC2(N3CCCC3)CC(c3ccccc3)C1C(c1ccccc1)C2)c1cccnc1 (racemic)			2.34 µM	18.7 µM	1.07 µM	
O=C(OC1CC2(N3CCCC3)CC(c3ccccc3)C1C(c1ccccc1)C2)c1ccc(Cl)cc1 (stereo in doubt; 5b)	74.9 µM	6.27 µM	0.47 µM			
O=C(OC1CC2(N3CCCC3)CC(c3ccccc3)C1C(c1ccccc1)C2)c1ccncc1 (racemic; 11b)		1.44 µM	4.49 µM	26.9 µM		
CN(C)C12CC(OC(=O)c3ccc(Cl)cc3)C(C(c3ccccc3)C1)C(c1ccccc1)C2 (stereo in doubt; 5a)	9.46 µM	1.06 µM	0.55 µM			
CN(C)C12CC(O)C(C(c3ccccc3)C1)C(c1ccccc1)C2 (racemic)	158 µM	3.64 µM	13.1 µM			
CN(C)C12CC(OC(=O)c3cccnc3)C(C(c3ccccc3)C1)C(c1ccccc1)C2 (stereo in doubt; 6a)	171 µM	15.9 µM	1.49 µM			
O=C(OC1CC2(N3CCCC3)CC(c3ccccc3)C1C(c1ccccc1)C2)c1ccccc1 (stereo in doubt; 4b)	5.08 µM	4.95 µM	4.5 µM			
O=C(OC1CC2(N3CCCC3)CC(c3ccccc3)C1C(c1ccccc1)C2)c1cccnc1 (stereo in doubt; 6b)	24.4 µM	0.62 µM	0.2 µM			
O=C(OC1CC2(N3CCCC3)CC(c3ccccc3)C1C(c1ccccc1)C2)c1ccncc1 (racemic; 7b)	27.4 µM	3.49 µM	0.86 µM			
OC1CC2(N3CCCCC3)CC(c3ccccc3)C1C(c1ccccc1)C2 (racemic)		13.1 µM	2.77 µM	34.3 µM		
O=C(OC1CC2(N3CCCC3)CC(c3ccccc3)C1C(c1ccccc1)C2)c1ccc(Cl)cc1 (racemic)	7.31 µM	0.86 µM				0.76 µM
O=C(OC1CC2(N3CCCCC3)CC(c3ccccc3)C1C(c1ccccc1)C2)c1cccnc1 (racemic)	21.3 µM					
O=C(OC1CC2(N3CCCCC3)CC(c3ccccc3)C1C(c1ccccc1)C2)c1ccncc1 (racemic; 7c)	113 µM	16.9 µM	0.65 µM			
O=C(OC1CC2(N3CCCCC3)CC(c3ccccc3)C1C(c1ccccc1)C2)c1ccncc1 (racemic; 11c)	21.3 µM	3.35 µM				0.62 µM
O=C(OC1CC2(N3CCCC3)CC(c3ccccc3)C1C(c1ccccc1)C2)c1ccccc1 (racemic)		0.96 µM	0.8 µM	8.41 µM		
O=C(OC1CC2(N3CCCCC3)CC(c3ccccc3)C1C(c1ccccc1)C2)c1cccnc1 (stereo in doubt; 6c)	0.87 µM				70.9 µM	0.48 µM
CN(C)C12CC(OC(=O)c3cccnc3)C(C(c3ccccc3)C1)C(c1ccccc1)C2 (racemic)	12.2 µM	1.52 µM	0.5 µM			
O=C(OC1CC2(N3CCCCC3)CC(c3ccccc3)C1C(c1ccccc1)C2)c1ccc(Cl)cc1 (stereo in doubt; 5c)	104 µM	37.6 µM	0.79 µM			
CN(C)C12CC(OC(=O)c3ccncc3)C(C(c3ccccc3)C1)C(c1ccccc1)C2 (racemic; 7a)	26.1 µM	3.16 µM	1.14 µM			
CN(C)C12CC(OC(=O)c3ccccc3)C(C(c3ccccc3)C1)C(c1ccccc1)C2 (racemic)			1.18 µM	6.02 µM	1.12 µM	
